Results on 31 compounds are retold here after ChEMBL document CHEMBL1158444 (J Med Chem, 2009).

The target of data set [1] is T1, Metabotropic glutamate receptor 4 (Homo sapiens, UniProt Q14833). Nature of the data set: Activity at human mGluR4 receptor expressed in CHO cells assessed as effect on calcium mobilization. It is filed as functional, cell-based. On the technique in general: Calcium flux is commonly read through the fluorescence of an indicator in the cells.
Data set [2] deals with Metabotropic glutamate receptor 4 (Rattus norvegicus, UniProt P31423). Nature of the data set: Activity at rat mGluR4 receptor expressed in HEK293 cells assessed as effect on thallium flux.
Sequence of Metabotropic glutamate receptor 4 (Rattus norvegicus, UniProt P31423) (P31423 whole entry): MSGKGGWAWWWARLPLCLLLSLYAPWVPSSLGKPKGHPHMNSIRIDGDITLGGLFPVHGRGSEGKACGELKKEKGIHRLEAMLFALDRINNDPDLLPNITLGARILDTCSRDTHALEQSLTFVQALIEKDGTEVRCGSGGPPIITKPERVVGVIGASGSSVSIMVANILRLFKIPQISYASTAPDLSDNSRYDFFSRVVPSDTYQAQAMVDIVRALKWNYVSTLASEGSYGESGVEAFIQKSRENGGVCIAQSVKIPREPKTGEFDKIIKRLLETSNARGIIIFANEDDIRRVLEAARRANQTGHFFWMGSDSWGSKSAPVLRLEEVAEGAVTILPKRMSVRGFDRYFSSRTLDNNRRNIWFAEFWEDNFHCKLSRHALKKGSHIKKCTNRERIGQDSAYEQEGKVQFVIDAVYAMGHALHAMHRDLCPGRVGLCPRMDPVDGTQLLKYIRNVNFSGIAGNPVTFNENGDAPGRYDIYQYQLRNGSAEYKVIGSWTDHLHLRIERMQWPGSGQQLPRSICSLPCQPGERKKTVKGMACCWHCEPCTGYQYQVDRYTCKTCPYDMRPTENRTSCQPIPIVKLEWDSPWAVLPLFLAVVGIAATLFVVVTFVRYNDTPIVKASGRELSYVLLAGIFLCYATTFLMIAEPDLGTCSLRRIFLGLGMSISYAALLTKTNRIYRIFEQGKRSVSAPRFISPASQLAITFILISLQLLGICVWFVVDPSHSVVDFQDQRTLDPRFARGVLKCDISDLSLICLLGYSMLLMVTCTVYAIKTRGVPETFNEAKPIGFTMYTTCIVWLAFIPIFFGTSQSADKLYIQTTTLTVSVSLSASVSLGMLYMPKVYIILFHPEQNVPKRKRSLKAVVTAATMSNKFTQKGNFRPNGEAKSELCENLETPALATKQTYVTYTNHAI
Data set [3] has as its target Metabotropic glutamate receptor 4 (Rattus norvegicus) (UniProt P31423). The experiment in a line: Activity at rat mGluR4 expressed in HEK293 cells coexpressing Gqi5 protein assessed as fold shifting of glutamate-induced response to left at 30 uM. The format is cell-based.
Data set [4] deals with T1, Metabotropic glutamate receptor 4. The experiment in a line: Activity at human mGluR4 receptor expressed in CHO cells assessed as effect on calcium mobilization relative to glutamate. It is filed as functional, cell-based.
Data set [5] addresses Metabotropic glutamate receptor 4 (Rattus norvegicus) (UniProt P31423). The experiment in a line: Activity at rat mGluR4 receptor expressed in HEK293 cells assessed as effect on thallium flux relative to glutamate. The format is cell-based.
In data set [6] the target is T1, Metabotropic glutamate receptor 4. The experiment in a line: Activity at human mGluR4 expressed in CHO cells coexpressing Gqi5 protein assessed as fold shifting of glutamate-induced response to left at 30 uM. The format is cell-based.
Data set [7] concerns Plasma. Nature of the data set: Fraction unbound in rat plasma by at […]. The format is ADME, cell-free.
Data set [8] is described as follows: Metabolic stability in human liver microsomes after 1 hr. The conditions noted are these: read-out: Stability. The format is ADME, Microsome. On the technique in general: Microsomes from liver hold many membrane-bound enzymes, among them those of drug oxidation.
Data set [9] concerns Plasma. Nature of the data set: Fraction unbound in human plasma by at […]. The format is ADME, cell-free.
Data set [10] in a line: Metabolic stability in rat liver microsomes after 1 hr. The format is ADME, Microsome. To be noted: read-out: Stability.
Data set [11] has as its target Metabotropic glutamate receptor 8 (Homo sapiens) (UniProt O00222). The experiment in a line: Activity at human mGluR8 assessed as fold shifting of glutamate-induced response to left.
For data set [12], the target named is Metabotropic glutamate receptor 7 (Homo sapiens) (UniProt Q14831). The experiment in a line: Activity at human mGluR7.
Data set [13] addresses Metabotropic glutamate receptor 1 (Homo sapiens) (UniProt Q13255). Nature of the data set: Activity at human mGluR1.
Data set [14] addresses Metabotropic glutamate receptor 3 (Homo sapiens) (UniProt Q14832). Nature of the data set: Activity at human mGluR3.
Data set [15] deals with Metabotropic glutamate receptor 5 (Homo sapiens) (UniProt P41594). Nature of the data set: Activity at human mGluR5.
Sequence of Metabotropic glutamate receptor 5 (Homo sapiens) (P41594 21-1212 limits assumed): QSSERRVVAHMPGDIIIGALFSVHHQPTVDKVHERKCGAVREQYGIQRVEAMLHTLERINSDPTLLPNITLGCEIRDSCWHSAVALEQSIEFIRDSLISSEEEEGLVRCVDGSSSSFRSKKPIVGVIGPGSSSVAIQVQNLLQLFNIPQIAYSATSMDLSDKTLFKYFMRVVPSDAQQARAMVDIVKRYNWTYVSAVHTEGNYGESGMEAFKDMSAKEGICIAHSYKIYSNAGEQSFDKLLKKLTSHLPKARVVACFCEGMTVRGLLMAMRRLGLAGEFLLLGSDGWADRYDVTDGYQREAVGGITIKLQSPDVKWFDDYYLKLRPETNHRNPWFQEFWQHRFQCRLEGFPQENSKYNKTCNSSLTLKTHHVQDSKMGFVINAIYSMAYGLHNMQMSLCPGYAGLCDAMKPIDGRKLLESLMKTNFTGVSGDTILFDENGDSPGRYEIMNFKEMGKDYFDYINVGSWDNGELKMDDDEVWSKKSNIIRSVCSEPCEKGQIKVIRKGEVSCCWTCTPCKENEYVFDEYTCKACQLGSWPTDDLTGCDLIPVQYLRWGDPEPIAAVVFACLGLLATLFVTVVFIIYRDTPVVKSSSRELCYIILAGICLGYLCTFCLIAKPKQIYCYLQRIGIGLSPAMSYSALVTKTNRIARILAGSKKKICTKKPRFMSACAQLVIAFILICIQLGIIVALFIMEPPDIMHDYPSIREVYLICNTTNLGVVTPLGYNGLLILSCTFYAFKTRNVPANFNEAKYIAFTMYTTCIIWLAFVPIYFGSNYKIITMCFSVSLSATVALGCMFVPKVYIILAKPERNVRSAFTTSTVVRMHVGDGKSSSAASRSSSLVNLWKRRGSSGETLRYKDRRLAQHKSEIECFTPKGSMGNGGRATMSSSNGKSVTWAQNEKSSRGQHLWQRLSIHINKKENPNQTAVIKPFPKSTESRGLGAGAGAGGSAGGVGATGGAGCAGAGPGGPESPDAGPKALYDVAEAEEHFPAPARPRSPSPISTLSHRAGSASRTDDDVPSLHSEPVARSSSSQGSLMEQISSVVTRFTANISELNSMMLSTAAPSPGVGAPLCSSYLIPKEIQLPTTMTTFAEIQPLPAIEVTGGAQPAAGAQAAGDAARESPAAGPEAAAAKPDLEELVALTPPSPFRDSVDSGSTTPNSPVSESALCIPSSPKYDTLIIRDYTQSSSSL
Data set [16] concerns the target Metabotropic glutamate receptor 2 (Homo sapiens) (UniProt Q14416). Nature of the data set: Activity at human mGluR2.
In data set [17] the test system is Plasma. Nature of the data set: AUC in Sprague-Dawley rat plasma at 10 mg/kg, ip. The format is ADME, organism-based. Further details: dose 10 mg/kg, route intraperitoneal. To be noted: in vivo.
Data set [18] relates to Brain. Nature of the data set: Half life in Sprague-Dawley rat brain at 10 mg/kg, ip. The conditions noted are these: in vivo. Further details: dose 10 mg/kg, route intraperitoneal. The format is ADME, organism-based. The method, boiled down: (§1)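 Rats dosed intraperitoneally at 10mg/kg with the hydrochloride salt, given as an aqueous microsuspension containing 10% tween 80. Compound levels in brain and plasma were measured at 0.5, 1 and 8 h after administration.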

Data set [19] relates to Plasma. Nature of the data set: Cmax in Sprague-Dawley rat plasma at 10 mg/kg, ip. It is filed as ADME, organism-based. To be noted: in vivo. Further details: dose 10 mg/kg, route intraperitoneal.
Data set [20] is described as follows: Apparent oral clearance in Sprague-Dawley rat at 10 mg/kg, ip. The format is ADME, organism-based. On the set-up: dose 10 mg/kg. The conditions noted are these: in vivo. In outline: as §1
A short description of data set [21]: AUC in Sprague-Dawley rat brain at 10 mg/kg, ip. The format is ADME, organism-based. Further details: dose 10 mg/kg, route intraperitoneal. The method, boiled down: as §1
The nature of data set [22]: Cmax in Sprague-Dawley rat brain at 10 mg/kg, ip. The format is ADME, organism-based. Further details: dose 10 mg/kg, route intraperitoneal. In outline:
as §1

Data set [23] deals with Plasma. The experiment in a line: Half life in Sprague-Dawley rat plasma at 10 mg/kg, ip. The format is ADME, organism-based. Further details: dose 10 mg/kg, route intraperitoneal. To be noted: in vivo. In outline:
as §1

By EC50 is commonly meant the concentration needed to bring the measured effect to its halfway point. Usually Emax stands for the greatest response seen or fitted, relative to the assay's reference. In general, AUC refers to concentration integrated over time. Read a low AUC as low exposure. Broadly, the Cmax is the highest concentration seen after dosing. One may read the CL/F as clearance divided by bioavailability, as obtained after extravascular dosing.

Calls of active or inactive are those of the source. The rule behind the calls is not given here.

T1 sequence (Q14833 whole entry): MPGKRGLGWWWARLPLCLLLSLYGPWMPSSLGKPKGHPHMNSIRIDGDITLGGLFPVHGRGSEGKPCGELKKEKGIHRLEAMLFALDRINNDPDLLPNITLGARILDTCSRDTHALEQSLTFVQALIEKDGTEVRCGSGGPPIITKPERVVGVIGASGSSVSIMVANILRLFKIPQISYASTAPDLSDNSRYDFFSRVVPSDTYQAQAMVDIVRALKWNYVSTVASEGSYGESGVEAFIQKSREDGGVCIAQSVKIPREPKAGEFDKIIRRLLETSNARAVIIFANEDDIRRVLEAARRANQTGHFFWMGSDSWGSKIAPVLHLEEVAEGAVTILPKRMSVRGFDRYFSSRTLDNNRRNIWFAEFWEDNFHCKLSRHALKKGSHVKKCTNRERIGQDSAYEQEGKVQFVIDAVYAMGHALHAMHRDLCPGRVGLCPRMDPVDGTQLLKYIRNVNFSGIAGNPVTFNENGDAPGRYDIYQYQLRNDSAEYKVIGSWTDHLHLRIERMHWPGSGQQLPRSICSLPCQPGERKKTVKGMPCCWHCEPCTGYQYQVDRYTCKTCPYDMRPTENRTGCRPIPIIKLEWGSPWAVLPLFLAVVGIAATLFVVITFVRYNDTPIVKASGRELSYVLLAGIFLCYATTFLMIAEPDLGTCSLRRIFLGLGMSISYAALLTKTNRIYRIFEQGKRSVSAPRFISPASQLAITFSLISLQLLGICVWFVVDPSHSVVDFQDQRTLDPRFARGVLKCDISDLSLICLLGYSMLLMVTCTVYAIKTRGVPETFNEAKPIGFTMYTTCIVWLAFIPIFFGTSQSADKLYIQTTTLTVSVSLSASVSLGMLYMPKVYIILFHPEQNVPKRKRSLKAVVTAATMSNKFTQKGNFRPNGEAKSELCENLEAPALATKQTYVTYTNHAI
Sequence of Metabotropic glutamate receptor 4 (Rattus norvegicus) (P31423 whole entry): as the sequence (P31423 whole entry) above
Sequence of Metabotropic glutamate receptor 1 (Homo sapiens) (Q13255 19-1194 limits assumed): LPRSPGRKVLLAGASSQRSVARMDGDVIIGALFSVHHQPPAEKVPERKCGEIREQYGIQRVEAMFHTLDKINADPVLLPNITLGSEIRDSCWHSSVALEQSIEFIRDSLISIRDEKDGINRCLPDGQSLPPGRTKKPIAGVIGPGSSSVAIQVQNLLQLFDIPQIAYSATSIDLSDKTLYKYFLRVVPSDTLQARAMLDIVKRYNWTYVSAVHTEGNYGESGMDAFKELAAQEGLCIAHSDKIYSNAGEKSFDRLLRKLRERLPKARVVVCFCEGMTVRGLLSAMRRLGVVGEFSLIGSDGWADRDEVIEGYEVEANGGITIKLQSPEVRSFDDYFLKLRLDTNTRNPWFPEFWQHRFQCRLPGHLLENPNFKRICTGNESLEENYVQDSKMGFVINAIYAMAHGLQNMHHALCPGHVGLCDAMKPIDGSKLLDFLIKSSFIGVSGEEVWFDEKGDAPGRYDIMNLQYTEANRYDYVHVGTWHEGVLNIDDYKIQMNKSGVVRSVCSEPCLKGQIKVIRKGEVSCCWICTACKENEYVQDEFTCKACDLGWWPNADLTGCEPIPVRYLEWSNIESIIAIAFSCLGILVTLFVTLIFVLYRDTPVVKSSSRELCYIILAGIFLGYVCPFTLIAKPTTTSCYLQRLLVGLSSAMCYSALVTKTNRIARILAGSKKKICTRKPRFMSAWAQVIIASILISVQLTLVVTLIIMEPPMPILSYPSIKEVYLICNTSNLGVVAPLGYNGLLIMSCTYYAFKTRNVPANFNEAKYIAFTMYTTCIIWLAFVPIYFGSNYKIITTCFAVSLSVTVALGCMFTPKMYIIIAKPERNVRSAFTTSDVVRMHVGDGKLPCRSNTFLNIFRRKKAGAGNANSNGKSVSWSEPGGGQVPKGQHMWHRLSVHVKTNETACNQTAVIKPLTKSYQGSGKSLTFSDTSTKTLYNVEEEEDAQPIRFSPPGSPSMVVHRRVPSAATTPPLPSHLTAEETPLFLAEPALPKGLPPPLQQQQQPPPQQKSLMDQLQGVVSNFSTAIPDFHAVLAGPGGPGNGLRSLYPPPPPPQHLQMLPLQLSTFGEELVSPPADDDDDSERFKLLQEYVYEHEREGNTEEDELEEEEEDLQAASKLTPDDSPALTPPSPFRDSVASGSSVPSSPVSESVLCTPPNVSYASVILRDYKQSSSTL
Sequence of Metabotropic glutamate receptor 3 (Homo sapiens) (Q14832 23-879 limits assumed): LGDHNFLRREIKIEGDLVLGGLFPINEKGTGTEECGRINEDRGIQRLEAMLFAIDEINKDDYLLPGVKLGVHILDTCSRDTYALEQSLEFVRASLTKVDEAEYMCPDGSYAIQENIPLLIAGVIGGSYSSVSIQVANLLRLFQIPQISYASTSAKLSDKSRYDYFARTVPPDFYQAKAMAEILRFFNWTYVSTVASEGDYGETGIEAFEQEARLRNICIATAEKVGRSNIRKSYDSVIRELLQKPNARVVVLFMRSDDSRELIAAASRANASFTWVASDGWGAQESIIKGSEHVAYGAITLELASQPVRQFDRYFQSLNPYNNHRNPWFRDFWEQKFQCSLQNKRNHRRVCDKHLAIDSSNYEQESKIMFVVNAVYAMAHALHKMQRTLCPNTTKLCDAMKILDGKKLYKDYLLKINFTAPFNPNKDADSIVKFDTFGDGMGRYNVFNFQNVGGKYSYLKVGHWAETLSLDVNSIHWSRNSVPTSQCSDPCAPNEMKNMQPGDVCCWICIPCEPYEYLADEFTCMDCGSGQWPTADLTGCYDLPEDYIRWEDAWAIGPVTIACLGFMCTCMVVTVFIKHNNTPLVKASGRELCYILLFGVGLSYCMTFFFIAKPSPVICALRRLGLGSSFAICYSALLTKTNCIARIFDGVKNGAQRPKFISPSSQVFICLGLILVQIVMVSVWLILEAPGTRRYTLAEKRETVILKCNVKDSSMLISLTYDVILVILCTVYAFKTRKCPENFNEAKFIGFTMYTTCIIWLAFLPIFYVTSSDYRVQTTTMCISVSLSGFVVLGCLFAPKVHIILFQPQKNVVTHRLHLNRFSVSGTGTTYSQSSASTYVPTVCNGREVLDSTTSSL

As for `O=C(Nc1ccc(Cl)c(Cl)c1)c1cc2ccccc2o1`, the 50% effective concentration (EC50) in data set [1] is > 10000 nM.

For `COc1ccc(NC(=O)c2ccccn2)cc1Cl`, the EC50 amounted to 740 nM in data set [2] and 1100 nM in [1]. Besides, the fold change (FC) in data set [3] worked out at 12; in data set [6] it was 7.2. Further, the results for the maximum response (Emax) in data set [4] and in [5] were 161% and 108%, respectively.

Take `COc1cc(NC(=O)c2ccccn2)ccc1F`: the Fu in data set [7] is listed as 6.5%; in data set [9], 5.1%. Moreover, the figures for the remaining at 1 h in data set [8] and in data set [10] were 3% and 6.3%, respectively. Besides, the EC50 in data set [2] is 370 nM; in data set [1], 780 nM. The fold change (FC) worked out at 26.7 in data set [3] and 17.5 in data set [6]. Further, the outcome in [11], in data set [12], in data set [13], in [14], in [15] and in data set [16] was inactive. The Emax is 207% in data set [4] and 107% in data set [5].

Regarding `N#Cc1ccc(NC(=O)c2ccccn2)cc1C(F)(F)F`, the 50% effective concentration (EC50) in [2] and in [1] was > 10000 nM throughout.

On to `Cc1cc(NC(=O)c2ccco2)ccc1Br`, for which, in [1], the concentration giving a half-maximal response (EC50) is > 5000 nM. Further, the fold change (FC) in data set [6] turned out to be 4.3.

Take `O=C(Nc1ccc2c(c1)OCO2)c1ccccn1`: the concentration for a half-maximal effect (EC50) in data set [2] was 500 nM; in data set [1], > 10000 nM. For the same compound, the Emax came to 90% in data set [4] and 50% in data set [5].

For the compound `O=C(Nc1ccc(Cl)c(Cl)c1)c1ccc(-c2ccccc2)o1`, the EC50 in [1] is > 10000 nM.

On to `COc1cc(NC(=O)c2ccccn2)ncn1`, for which the half-maximal effective concentration (EC50) in data set [2] and in data set [1] was > 10000 nM each time.

Turning to `COc1cc(NC(=O)c2ccccn2)ccc1Cl`, the Fu in data set [7] is recorded as 2.4%; in [9], 2.2%. The AUC in data set [17] turned out to be 173 ng·h/mL; in data set [21], 705 ng·h/mL. The remaining at 1 h in [8] came to 5.3%; in data set [10], 1.8%. The t1/2 in data set [18] was 9 min; in data set [23], 114 min. For the same compound, the figures for the highest concentration (Cmax) in [19] and in data set [22] were 154 ng/mL and 1580 ng/mL, respectively. Further, the CL/F in data set [20] came to 894 mL/min/kg. In addition, the fold change (FC) in data set [3] turned out to be 35.3; in [11] it was 2.7; in [6] it was 28.1. Besides, the maximum response (Emax) in [4] was 182%; in data set [5], 109%. The outcome in data set [12], in data set [13], in data set [14] and in data set [16] was inactive. The compound also registered an Activity in [15] of 5.1 µM.

Turning to `O=C(Nc1ccccc1)[C@]12C[C@H]1/C(=N\O)c1ccccc1O2`, the concentration for a half-maximal effect (EC50) in data set [2] was found to be 2030 nM. For the same compound, the fold change (FC) in data set [3] worked out at 8.8. Further, the maximum response (Emax) amounted to 251% in data set [4] and 88% in data set [5].

Take `O=C(Nc1ccc(Cl)c(Cl)c1)c1ccc(Br)o1`: the Emax in data set [4] turned out to be 62%. Further, the EC50 in data set [1] was found to be 4100 nM.

With `COc1cc(NC(=O)c2ccccn2)ccc1C`, the EC50 in data set [2] stood at 210 nM; in [1], 560 nM. The fold change (FC) amounted to 35.3 in data set [3] and 16.8 in [6]. For the same compound, the maximal response (Emax) in data set [4] came to 178%; in data set [5], 121%.

As for `O=C(Nc1ccc(Cl)c(Cl)c1)c1ccco1`, in data set [4], the maximum response (Emax) was determined as 135%. Moreover, the EC50 in [1] is > 5000 nM.

Regarding `O=C(Nc1ccc(Cl)c(Cl)c1)c1ccno1`, in data set [1], the EC50 is > 10000 nM.

As for `COc1nc(NC(=O)c2ccccn2)ccc1Cl`, the maximal effect (Emax) in data set [4] was 95%. In addition, the EC50 in [1] was > 5000 nM.

Regarding `Cn1cccc1C(=O)Nc1ccc(Cl)c(Cl)c1`, the EC50 in data set [1] is > 10000 nM.

In the case of `O=C(Nc1cccc(OC(F)F)c1)c1ccccn1`, the Fu in data set [7] was found to be 5.8%; in data set [9], 4%. The area under the curve (AUC) is 99 ng·h/mL in data set [17] and 976 ng·h/mL in [21]. Moreover, the remaining at 1 h in data set [8] was 2.4%; in data set [10], 1.4%. In addition, the t1/2 in data set [18] is 23.4 min; in data set [23], 15.6 min. Further, the Cmax in [19] amounted to 188 ng/mL; in data set [22], 1680 ng/mL. Moreover, the apparent clearance (CL/F) in data set [20] is 1420 mL/min/kg. The Emax was determined as 235% in data set [4] and 113% in data set [5]. In addition, the outcome in data set [12], in data set [13], in [14] and in data set [16] was inactive. The Activity in data set [15] was > 10 µM.

In the case of `O=C(Nc1ccc(F)c(C(F)(F)F)c1)c1ccccn1`, the concentration for a half-maximal effect (EC50) was found to be 1000 nM in data set [2] and 1500 nM in data set [1]. The fold change (FC) in data set [3] stood at 2.7; in [6], 2.1. The values for the Emax in data set [4] and in data set [5] were 54% and 42%, respectively.

`O=C(Nc1cccc(Cl)c1)c1ccccn1`: the EC50 in [2] amounted to 290 nM; in data set [1] it was 1100 nM. The fold change (FC) came out at 31.4 in data set [3] and 18.1 in data set [6]. Besides, the maximum response (Emax) is 227% in data set [4] and 124% in data set [5].

In the case of `O=C(Nc1ccc(Cl)c(Cl)c1)c1ccccn1`, in data set [4], the Emax was determined as 80%. The EC50 in data set [1] amounted to 1400 nM.

Regarding `O=C(Nc1cccc(OC(F)(F)F)c1)c1ccccn1`, the Fu worked out at 1.6% in data set [7] and 0.8% in data set [9]. In addition, the results for the remaining at 1 h in data set [8] and in data set [10] were 22% and 20%, respectively. Also, the figures for the Emax in data set [4] and in data set [5] were 132% and 75%, respectively.

For `O=C(Nc1ccc(Cl)c(Cl)c1)c1ccsc1`, in [1], the concentration giving a half-maximal response (EC50) is > 10000 nM.

`O=C(Nc1ccc(Cl)c(Cl)c1)c1ccccc1`: the EC50 in data set [1] is > 10000 nM.

Turning to `O=C(Nc1cccc(C(F)(F)F)n1)c1ccccn1`, the EC50 in data set [2] and in data set [1] was > 10000 nM each time.

Take `O=C(Nc1ccc(Cl)c(C(F)(F)F)c1)c1ccccn1`: the 50% effective concentration (EC50) is 1700 nM in data set [2] and 2100 nM in data set [1]. The fold change (FC) in data set [3] stood at 2.1; in data set [6], 1.8. Further, the figures for the maximal response (Emax) in data set [4] and in data set [5] were 47% and 41%, respectively.

Take `O=C(Nc1ccc(Cl)c(Cl)c1)c1cnccn1`: in [1], the EC50 was > 10000 nM.

Take `O=C(Nc1cccc(C(F)(F)F)c1)c1ccccn1`: the Fu in [7] was found to be 2.9%; in [9], 1.3%. Moreover, the remaining at 1 h in [8] amounted to 26%; in data set [10], 19%. Further, the values for the Emax in data set [4] and in [5] were 150% and 81%, respectively.

With `O=C(Nc1ccc(Cl)c(Cl)c1)c1ccncn1`, the Emax in [4] was 83%. In data set [1], the concentration for a half-maximal effect (EC50) was found to be 2800 nM.

In the case of `O=C(Nc1ccc(Cl)c(Cl)c1)C1CCCCC1`, the EC50 in data set [1] was > 10000 nM.

In the case of `O=C(Nc1cccc(Cl)c1)c1ccco1`, the EC50 in [1] is > 5000 nM. The fold change (FC) in data set [6] is 5.

Regarding `COc1ccc(NC(=O)c2ccccn2)cc1OC`, the EC50 was 2400 nM in data set [2] and > 5000 nM in data set [1]. Besides, the maximal effect (Emax) in data set [4] came out at 164%; in data set [5], 102%.
